Active and inactive are the calls of the source. The calls are words filed in the database; no cut-off is given here.

Here are results for 12 compounds from ChEMBL document CHEMBL4130511, “Phenylpropenoids from Bupleurum fruticosum as Anti-Human Rhinovirus Species A Selective Capsid Binders” (J Nat Prod, 2017).

In series [1] the target is T1, VP1 capsid protein (Human rhinovirus sp.) (UniProt Q7T664).
T1 sequence (whole entry): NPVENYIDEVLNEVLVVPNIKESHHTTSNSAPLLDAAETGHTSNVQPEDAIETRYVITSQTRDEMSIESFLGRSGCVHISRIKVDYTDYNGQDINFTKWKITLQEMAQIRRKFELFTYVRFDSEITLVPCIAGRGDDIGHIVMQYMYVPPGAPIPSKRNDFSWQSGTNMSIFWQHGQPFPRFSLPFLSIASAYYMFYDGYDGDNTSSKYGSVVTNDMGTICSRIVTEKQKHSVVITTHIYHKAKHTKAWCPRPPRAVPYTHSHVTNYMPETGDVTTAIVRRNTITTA
Nature of the series: Inhibition of Human rhinovirus serotype 39 capsid infected in human HeLa cells assessed as reduction in virus-induced cytopathic effect at 5 ug/ml treated 1 hr post viral infection measured after 24 to 36 hrs relative to control. The series is classed as cell-based. The note with it: rhinovirus A39. Summed up: (§1)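 HeLa (Ohio strain) monolayers in 24-well plates (DMEM, 10% fetal calf serum) infected with ATCC HRV39 (working stock prepared as cell lysate). Compound at 5 μg/mL added before (−1 h), at (0 h) or after infection. Cells incubated in CO2 atmosphere for 24–36 h, then washed twice with HBSS. Virus yield inhibition (%) determined by virus-cell-based CPE reduction assay in HeLa cells. Pirodavir (5 μg/mL) served as positive control.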
Background: Protection from cytopathic effect is a common read-out in antiviral testing.

Series [2] addresses T1, VP1 capsid protein (Human rhinovirus sp.). Nature of the series: Inhibition of Human rhinovirus serotype 39 capsid infected in human HeLa cells assessed as reduction in virus-induced cytopathic effect at 5 ug/ml treated 1 hr prior to viral infection measured 24 to 36 hrs post viral infection relative to control. The series is classed as cell-based. The settings on record: rhinovirus A39. Summed up:
as §1

The test system of series [3] is rhinovirus B14. Nature of the series: Antiviral activity against Human rhinovirus serotype 14 infected in human HeLa cells assessed as reduction in virus-induced cytopathic effect after 24 to 36 hrs by MTT assay. The series is classed as functional, organism-based. The note with it: Rhinovirus B. The method, boiled down: (§2)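 HeLa (Ohio) monolayers in DMEM with 1% nonessential amino acids and 10% fetal calf serum, infected at MOI 1, then given serial compound dilutions. Incubation 24−36 h at 33 °C, 3% CO2, until control CPE was almost total. Multicycle CPE reduction read by MTT. EC50 (50% CPE inhibition) taken from dose−response curves by linear regression. Pleconaril served as reference.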

Series [4] has as its target T1, VP1 capsid protein (Human rhinovirus sp.). Nature of the series: Inhibition of Human rhinovirus serotype 39 capsid infected in human HeLa cells assessed as reduction in virus-induced cytopathic effect at 5 ug/ml treated 2 hrs post viral infection measured after 24 to 36 hrs relative to control. The series is classed as cell-based. The settings on record: rhinovirus A39. The method, boiled down: as §1

The nature of series [5]: Selectivity index, ratio of CC50 for human HeLa cells to EC50 for Human rhinovirus serotype 39 infected in human HeLa cells. The series is classed as toxicity, cell-based. The note with it: read-out: Ratio CC50/EC50. The method, boiled down: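 Selectivity index computed as CC50 (MTT, uninfected HeLa) divided by EC50 (MTT, HRV39 CPE reduction in HeLa at MOI 1, 24−36 h at 33 °C).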

For series [6], the target named is T1, VP1 capsid protein (Human rhinovirus sp.). Nature of the series: Inhibition of Human rhinovirus serotype 39 capsid infected in human HeLa cells assessed as reduction in virus-induced cytopathic effect at 5 ug/ml treated 3 hrs post viral infection measured after 24 to 36 hrs relative to control. The series is classed as cell-based. The settings on record: rhinovirus A39. Summed up:
as §1

Series [7] concerns rhinovirus A39. Nature of the series: Antiviral activity against Human rhinovirus serotype 39 infected in human HeLa cells assessed as reduction in virus-induced cytopathic effect after 24 to 36 hrs by MTT assay. The series is classed as functional, organism-based. The note with it: Rhinovirus A. Summed up: as §2
Series [8] addresses T1, VP1 capsid protein (Human rhinovirus sp.). Kind of series: Inhibition of Human rhinovirus serotype 39 capsid infected in human HeLa cells assessed as reduction in virus-induced cytopathic effect at 5 ug/ml treated with virus inoculum measured after 24 to 36 hrs relative to control. The note with it: rhinovirus A39. The series is classed as cell-based. Summed up:
as §1

Series [9] in a line: Cytotoxicity against human HeLa cells assessed as decrease in cell viability after 72 hrs by MTT assay. The series is classed as cell-based. The method, boiled down: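 HeLa monolayers exposed to a range of compound concentrations at 37 °C, 5% CO2. Morphology (rounding, shrinking, detachment) checked by light microscopy at 24, 48 and 72 h. Viability measured by MTT colorimetry. CC50 is the concentration that lowered control absorbance by 50%.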
Background: Formazan colour is commonly taken as a measure of viable cells.

As a reminder, the inhibition is the share of the control response that was lost under treatment. The term EC50 denotes the midpoint of the concentration-response curve. As a reminder, the CC50 is the concentration that lowers cell viability or growth by half. For `C/C=C(/C)C(=O)OC/C(=C/C)C(=O)OC/C=C/c1ccc(OC)c(OC)c1`, the inhibition in series [1] came out at 78%; in series [2], 100%; in series [4], 65%; in [6] it was 50%; in series [8], 90%. Moreover, the half-maximal effective concentration (EC50) in [3] is over 20.3 µM; in series [7] it was 2.4 µM. Also, in series [5], the selectivity ratio amounted to 8.4. For the same compound, in series [9], the CC50 at 72 h is 20.3 µM.

`C=CC(O)C#CC#C/C=C/C(O)CCCCCCCCO` (configuration not stated): the EC50 in series [3] and in series [7] was over 107 µM throughout. For the same compound, in series [9], the 50% cytotoxic concentration (CC50) at 72 h amounted to 107 µM.

With `CC(C)CC(=O)OC/C=C/c1ccccc1`, the EC50 in series [3] and in series [7] was over 142 µM in each case. In addition, the CC50 at 72 h in series [9] was found to be 142 µM.

In the case of `COc1ccc(/C=C/CO)cc1OC`, the EC50 in series [3] and in [7] was over 160 µM in each case. For the same compound, the CC50 at 72 h in [9] turned out to be 160 µM.

Consider `C/C=C(/C)C(=O)OC/C=C/c1ccc(OC)cc1`, for which the concentration giving a half-maximal response (EC50) is over 248 µM in [3] and 30.9 µM in series [7]. For the same compound, the selectivity ratio in series [5] turned out to be 8. The CC50 at 72 h in [9] worked out at 248 µM.

With `C=C[C@H](O)C#CC#CC/C=C\CCCCCCCCO`, the EC50 in [3] was over 14.6 µM; in series [7] it was 1.8 µM. Besides, the selectivity ratio in [5] worked out at 8.1. Moreover, the half-maximal cytotoxic concentration (CC50) at 72 h in series [9] is 14.6 µM.

As to `C/C=C(/C)C(=O)OC/C(=C/C)C(=O)OC/C=C/c1ccc(OC)cc1`, the concentration for a half-maximal effect (EC50) in [3] and in series [7] was over 36.3 µM in each case. The 50% cytotoxic concentration (CC50) at 72 h in series [9] amounted to 36.3 µM.

For the compound `CC(C)[C@@H]1CCC(C=O)=C[C@H]1O`, the half-maximal effective concentration (EC50) in series [3] and in [7] was over 47.6 µM each time. The half-maximal cytotoxic concentration (CC50) at 72 h in series [9] amounted to 47.6 µM.

On to `C/C=C(/C)C(=O)OC/C=C/c1ccc(OC)c(OC)c1`, for which the 50% effective concentration (EC50) in series [3] and in series [7] was over 453 µM in each case. Besides, the CC50 at 72 h in series [9] is 453 µM.

Regarding `CCOC(=O)c1ccc(OCCC2CCN(c3ccc(C)nn3)CC2)cc1`, the inhibition entry in [8] was “Active”.

On to `Cc1cc(CCCOc2c(C)cc(-c3noc(C(F)(F)F)n3)cc2C)on1` [PLECONARIL], for which the concentration for a half-maximal effect (EC50) in [3] came to 0.3 µM; in [7], 0.1 µM. In addition, the CC50 at 72 h in series [9] was determined as 131 µM.

Regarding `COc1ccc(/C=C/CO)cc1`, the half-maximal effective concentration (EC50) in series [3] and in series [7] was over 189 µM each time. Moreover, in series [9], the half-maximal cytotoxic concentration (CC50) at 72 h came out at 189 µM.
